# Experimental data from ChEMBL document CHEMBL4265911, “The synthesis and kinetic evaluation of aryl α-aminophosphonates as novel inhibitors of T. cruzi trans-sialidase” (Eur J Med Chem, 2018).
# T1: Trans-sialidase (Trypanosoma cruzi, UniProt Q26964)
# T1 sequence (Q26964 whole entry): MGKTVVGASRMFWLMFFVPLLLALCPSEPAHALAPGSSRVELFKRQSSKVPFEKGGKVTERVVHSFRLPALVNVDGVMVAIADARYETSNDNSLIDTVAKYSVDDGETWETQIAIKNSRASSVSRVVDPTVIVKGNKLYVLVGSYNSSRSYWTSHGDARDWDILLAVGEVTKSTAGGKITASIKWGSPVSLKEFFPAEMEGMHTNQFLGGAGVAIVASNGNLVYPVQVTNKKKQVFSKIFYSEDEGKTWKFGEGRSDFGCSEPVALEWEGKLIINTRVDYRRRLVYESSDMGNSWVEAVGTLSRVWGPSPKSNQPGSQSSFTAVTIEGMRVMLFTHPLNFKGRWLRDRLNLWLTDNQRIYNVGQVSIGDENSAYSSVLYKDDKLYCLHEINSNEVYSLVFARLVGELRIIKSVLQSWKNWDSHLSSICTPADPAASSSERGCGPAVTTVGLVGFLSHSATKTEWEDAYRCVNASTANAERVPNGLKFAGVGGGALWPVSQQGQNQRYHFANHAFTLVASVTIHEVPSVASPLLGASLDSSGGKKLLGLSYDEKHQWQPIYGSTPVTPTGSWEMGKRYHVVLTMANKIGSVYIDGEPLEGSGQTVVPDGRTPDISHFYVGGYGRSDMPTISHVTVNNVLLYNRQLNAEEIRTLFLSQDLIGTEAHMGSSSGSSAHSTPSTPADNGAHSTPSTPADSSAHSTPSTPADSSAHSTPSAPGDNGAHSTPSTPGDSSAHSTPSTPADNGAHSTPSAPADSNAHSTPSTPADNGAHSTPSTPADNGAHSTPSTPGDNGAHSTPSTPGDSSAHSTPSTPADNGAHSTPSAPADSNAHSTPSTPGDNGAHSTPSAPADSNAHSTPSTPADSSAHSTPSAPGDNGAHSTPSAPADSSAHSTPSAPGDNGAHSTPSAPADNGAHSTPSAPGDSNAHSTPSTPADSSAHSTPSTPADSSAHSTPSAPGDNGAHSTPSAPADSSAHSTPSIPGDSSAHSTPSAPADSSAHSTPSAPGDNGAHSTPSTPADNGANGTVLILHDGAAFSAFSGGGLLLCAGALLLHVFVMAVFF
# T2: Sialidase (Clostridium perfringens, UniProt P10481)
# T2 sequence (P10481 whole entry): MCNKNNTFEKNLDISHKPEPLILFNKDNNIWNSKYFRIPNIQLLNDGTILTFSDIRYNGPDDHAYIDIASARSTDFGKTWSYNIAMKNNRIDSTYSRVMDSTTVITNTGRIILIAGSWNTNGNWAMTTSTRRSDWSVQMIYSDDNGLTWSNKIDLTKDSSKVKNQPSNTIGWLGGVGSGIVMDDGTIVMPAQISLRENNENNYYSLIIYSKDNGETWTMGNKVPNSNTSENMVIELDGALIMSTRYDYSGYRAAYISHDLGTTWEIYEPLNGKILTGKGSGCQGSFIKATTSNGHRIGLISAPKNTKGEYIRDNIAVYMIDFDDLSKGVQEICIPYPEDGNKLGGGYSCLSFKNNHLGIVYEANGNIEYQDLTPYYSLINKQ
# B1: Trans-sialidase (Trypanosoma cruzi), Q26964 (protein)
# chain: T1 sequence (Q26964 whole entry)
# Key:
# Trans-sialidase [1] = target: T1, Trans-sialidase; test: Inhibition of Trypanosoma cruzi trans-sialidase using CF3MuSA as substrate by UV/visible spectrophotometric method
# Trans-sialidase [2] = target: T1, Trans-sialidase; test: Non-competitive inhibition of recombinant HisA-tagged Trypanosoma cruzi trans-sialidase expressed in Escherichia coli BL21 (DE3) using varying levels of MuNANA as substrate by Lineweaver-burk plot analysis
# Outline: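 TcTS residual hydrolytic activity was measured with MuNANA at 0–400 µM across several set inhibitor concentrations, using the fluorometric method at 35°C and pH 7.5. Km/Vmax came from nonlinear fitting. Ki was fitted with competitive, non-competitive, uncompetitive and mixed models, and the best-fitting model was assigned as the mode. Lineweaver-Burk double-reciprocal plots were made at each inhibitor level.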
# Trans-sialidase [3] = target: T1, Trans-sialidase; test: Inhibition of recombinant HisA-tagged Trypanosoma cruzi trans-sialidase expressed in Escherichia coli BL21 (DE3) using MuNANA as substrate pretreated for 10 mins followed by substrate addition by fluorescence assay
# Outline: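 Continuous fluorometric hydrolysis assay at 35°C in 20mM Tris-HCl, 50mM NaCl, pH 7.5, 0.01% Triton X100. TcTS (50 µg/mL) was preincubated 10 min with at least seven inhibitor levels (1 µM–15 mM), then MuNANA (200 µM) was added. 4-Methylumbelliferone was read at ex 360/em 460 nm, with rate taken as the linear-region slope. IC50 was set at 50% activity loss versus the no-inhibitor control; n=3 independent experiments.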
# [4] = Solubility of the compound in pH 7.5 Tris-HCl buffer at >7.5 mM; assay type: physicochemical
# Sialidase = target: T2, Sialidase; test: Inhibition of Clostridium perfringens neuraminidase using MuNANA as substrate pretreated for 10 mins followed by substrate addition by fluorescence assay
# Sialidase A = Sialidase A (Streptococcus pneumoniae, UniProt P62575); test: Inhibition of Streptococcus pneumoniae neuraminidase A using MuNANA as substrate pretreated for 10 mins followed by substrate addition by fluorescence assay
# [5] = Selectivity ratio of IC50 for Streptococcus pneumoniae neuraminidase A to IC50 for recombinant HisA-tagged Trypanosoma cruzi trans-sialidase expressed in Escherichia coli BL21 (DE3)
# [6] = Selectivity ratio of IC50 for Clostridium perfringens neuraminidase to IC50 for recombinant HisA-tagged Trypanosoma cruzi trans-sialidase expressed in Escherichia coli BL21 (DE3)
# Trans-sialidase [7] = target: T1, Trans-sialidase; test: Inhibition of recombinant Trypanosoma cruzi trans-sialidase expressed in Escherichia coli BL21 (DE3) using MuNANA as substrate after 10 mins in presence of [D-glucose-1-14C]lactose by liquid scintillation counting method
# Trans-sialidase [8] = target: T1, Trans-sialidase; test: Inhibition of Trypanosoma cruzi trans-sialidase
# Outline: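 TcTS, point-mutated to aid crystallisation and expressed in E. coli BL21(DE3), at 50 µg/mL; pre-incubated 10 min at 35°C with ≥7 inhibitor levels (1 µM–15 mM). MuNANA (200 µM) then added. Buffer: 20 mM Tris-HCl, 50 mM NaCl, pH 7.5, 0.01% Triton X100. Continuous fluorescence (ex 360/em 460 nm), slope RFU/min. IC50 versus no-inhibitor control; n=3 independent experiments.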
# [9] = compound: OC[C@@H](O)[C@@H](O[C@@H]1O[C@H](CO)[C@H](O)[C@H](O)[C@H]1O)[C@H](O)[C@@H](O)CO; test: Inhibition of recombinant HisA-tagged Trypanosoma cruzi trans-sialidase expressed in Escherichia coli BL21 (DE3) using 3-sialyl-lactose as donor measured after 15 mins by HPAEC-PAD
# Chain of Sialidase A (P62575 whole entry): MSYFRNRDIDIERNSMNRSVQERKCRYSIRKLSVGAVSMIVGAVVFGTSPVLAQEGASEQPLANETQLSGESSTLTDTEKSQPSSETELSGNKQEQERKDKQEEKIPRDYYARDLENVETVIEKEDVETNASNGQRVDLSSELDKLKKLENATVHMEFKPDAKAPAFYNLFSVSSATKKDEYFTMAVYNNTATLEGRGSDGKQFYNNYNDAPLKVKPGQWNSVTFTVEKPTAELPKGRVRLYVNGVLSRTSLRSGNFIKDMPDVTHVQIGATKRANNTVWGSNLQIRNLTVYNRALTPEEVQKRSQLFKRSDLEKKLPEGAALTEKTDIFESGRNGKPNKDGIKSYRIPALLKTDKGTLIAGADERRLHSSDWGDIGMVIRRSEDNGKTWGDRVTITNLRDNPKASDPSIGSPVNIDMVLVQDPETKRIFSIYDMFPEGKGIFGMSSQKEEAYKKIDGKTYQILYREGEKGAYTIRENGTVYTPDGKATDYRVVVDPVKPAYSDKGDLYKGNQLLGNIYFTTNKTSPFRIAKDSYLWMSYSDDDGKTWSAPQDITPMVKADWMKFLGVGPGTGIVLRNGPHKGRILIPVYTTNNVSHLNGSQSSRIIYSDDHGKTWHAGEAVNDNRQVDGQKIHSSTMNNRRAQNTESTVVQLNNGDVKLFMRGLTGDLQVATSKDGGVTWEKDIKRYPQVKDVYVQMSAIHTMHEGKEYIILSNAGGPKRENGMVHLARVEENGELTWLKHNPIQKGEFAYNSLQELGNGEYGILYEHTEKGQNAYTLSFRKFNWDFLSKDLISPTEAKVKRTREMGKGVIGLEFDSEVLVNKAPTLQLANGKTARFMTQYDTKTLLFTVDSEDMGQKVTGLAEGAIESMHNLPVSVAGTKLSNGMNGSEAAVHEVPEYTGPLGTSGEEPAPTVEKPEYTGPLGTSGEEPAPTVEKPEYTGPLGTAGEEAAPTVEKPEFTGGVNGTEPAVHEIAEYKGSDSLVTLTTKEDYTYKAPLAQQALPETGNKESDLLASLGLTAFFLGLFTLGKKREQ
molecule,measurement,setting,value
Cc1ccc(S(=O)(=O)Nc2ccc(C(=O)/C=C/c3ccc(O)c(O)c3)cc2)cc1,IC50,Trans-sialidase [1],900 nM
O=P(O)(O)C(Nc1cccc2ccccc12)c1ccccc1 (racemic),Ki,Trans-sialidase [2],430 µM
same,IC50,Trans-sialidase [3],470 µM
O=P(O)(O)C(Nc1cccc2ccccc12)c1ccc(C(F)(F)F)cc1 (racemic),IC50,Trans-sialidase [3],290 µM
COc1ccc(C(Nc2cccc3ccccc23)P(=O)(O)O)cc1 (racemic),IC50,Trans-sialidase [3],270 µM
CC(=O)Nc1ccc(C(Nc2cccc3ccccc23)P(=O)(O)O)cc1 (racemic),Ki,Trans-sialidase [2],190 µM
same,IC50,Trans-sialidase [3],230 µM
O=P(O)(O)C(Nc1ccccc1-c1ccccc1)c1ccccc1 (racemic),IC50,Trans-sialidase [3],630 µM
O=P(O)(O)C(Nc1cccc2ccccc12)c1ccc(Cl)cc1 (racemic),IC50,Trans-sialidase [3],710 µM
O=P(O)(O)C(Nc1cccc2ccccc12)c1cc(C(F)(F)F)cc(C(F)(F)F)c1 (racemic),IC50,Trans-sialidase [3],2350 µM
O=P(O)(O)C(Nc1ccccc1)c1ccccc1 (racemic),solubility,[4],Soluble
same,IC50,Trans-sialidase [3],> 7500 µM
O=P(O)(O)C(Nc1cccc(-c2ccccc2)c1)c1ccccc1 (racemic),IC50,Trans-sialidase [3],5580 µM
O=P(O)(O)C(Nc1ccc2ccccc2c1)c1ccccc1 (racemic),IC50,Trans-sialidase [3],510 µM
O=[N+]([O-])c1ccc(C(Nc2cccc3ccccc23)P(=O)(O)O)cc1 (racemic),IC50,Sialidase,2.39 mM
same,Ki,Trans-sialidase [2],140 µM
same,IC50,Sialidase A,1.41 mM
same,Ratio IC50,[5],7 to 12
same,IC50,Trans-sialidase [3],210 µM
same,Ratio IC50,[6],7 to 12
CC(=O)N[C@H]1[C@H]([C@H](O)[C@H](O)CO)OC(C(=O)O)=C[C@@H]1O [NEU5AC2EN],Ki,Trans-sialidase [7],12.3 mM
Cc1ncc(COP(=O)(O)O)c(C=O)c1O [PYRIDOXAL PHOSPHATE ANHYDROUS],Ki,Trans-sialidase [8],7.3 mM
B1,Km,[9],260 µM
